According to ChEMBL document CHEMBL2034871, “First-in-class, dual-action, 3,5-disubstituted indole derivatives having human nitric oxide synthase (nNOS) and norepinephrine reuptake inhibitory (NERI) activity for the treatment of neuropathic pain” (J Med Chem, 2012):

Tests used:
[1] = Inhibition of sigma receptor at 10 uM
Summary of the method: (§1)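 Broad in vitro receptor binding screen at one concentration, 10 μM. Specific binding taken as total minus nonspecific binding with excess unlabeled ligand. […] A reference compound was run concurrently in each assay.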

[2] = target: T1, Muscarinic acetylcholine receptor M4 (Homo sapiens) (UniProt P08173); test: Inhibition of human muscarinic M4 receptor at 10 uM; summary of the method: as §1
T1 sequence (whole entry): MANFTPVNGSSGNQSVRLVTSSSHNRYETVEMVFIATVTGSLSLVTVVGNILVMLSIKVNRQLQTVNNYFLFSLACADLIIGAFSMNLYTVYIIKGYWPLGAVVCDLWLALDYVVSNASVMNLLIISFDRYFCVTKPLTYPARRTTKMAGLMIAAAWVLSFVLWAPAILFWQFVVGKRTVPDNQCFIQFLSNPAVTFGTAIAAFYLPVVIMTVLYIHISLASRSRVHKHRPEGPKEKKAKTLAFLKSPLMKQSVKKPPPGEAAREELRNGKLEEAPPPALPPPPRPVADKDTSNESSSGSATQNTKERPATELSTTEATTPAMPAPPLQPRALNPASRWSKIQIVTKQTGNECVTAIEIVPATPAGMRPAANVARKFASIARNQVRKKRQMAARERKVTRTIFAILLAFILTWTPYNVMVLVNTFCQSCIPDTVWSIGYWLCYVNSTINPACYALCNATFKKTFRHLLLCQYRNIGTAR

[3] = target: T2, Muscarinic acetylcholine receptor M1 (Homo sapiens) (UniProt P11229); test: Inhibition of human muscarinic M1 receptor at 10 uM; summary of the method: as §1
T2 sequence (whole entry): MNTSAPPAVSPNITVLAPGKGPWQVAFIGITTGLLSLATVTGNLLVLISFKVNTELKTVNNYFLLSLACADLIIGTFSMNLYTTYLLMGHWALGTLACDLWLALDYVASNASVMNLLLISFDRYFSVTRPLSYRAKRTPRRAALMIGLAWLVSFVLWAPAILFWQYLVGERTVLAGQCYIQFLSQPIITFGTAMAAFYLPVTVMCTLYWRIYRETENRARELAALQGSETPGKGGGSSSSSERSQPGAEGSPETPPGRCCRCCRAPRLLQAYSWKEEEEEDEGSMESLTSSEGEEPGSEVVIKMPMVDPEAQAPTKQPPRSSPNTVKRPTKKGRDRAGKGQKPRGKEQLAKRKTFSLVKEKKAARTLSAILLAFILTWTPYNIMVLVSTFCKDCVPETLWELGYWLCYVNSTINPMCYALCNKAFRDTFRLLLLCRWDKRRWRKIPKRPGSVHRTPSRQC

[4] = target: Muscarinic acetylcholine receptor M3 (Homo sapiens) (UniProt P20309); test: Inhibition of human muscarinic M3 receptor at 10 uM; summary of the method: as §1
Chain of Muscarinic acetylcholine receptor M3 (Homo sapiens) (P20309 whole entry, looked up): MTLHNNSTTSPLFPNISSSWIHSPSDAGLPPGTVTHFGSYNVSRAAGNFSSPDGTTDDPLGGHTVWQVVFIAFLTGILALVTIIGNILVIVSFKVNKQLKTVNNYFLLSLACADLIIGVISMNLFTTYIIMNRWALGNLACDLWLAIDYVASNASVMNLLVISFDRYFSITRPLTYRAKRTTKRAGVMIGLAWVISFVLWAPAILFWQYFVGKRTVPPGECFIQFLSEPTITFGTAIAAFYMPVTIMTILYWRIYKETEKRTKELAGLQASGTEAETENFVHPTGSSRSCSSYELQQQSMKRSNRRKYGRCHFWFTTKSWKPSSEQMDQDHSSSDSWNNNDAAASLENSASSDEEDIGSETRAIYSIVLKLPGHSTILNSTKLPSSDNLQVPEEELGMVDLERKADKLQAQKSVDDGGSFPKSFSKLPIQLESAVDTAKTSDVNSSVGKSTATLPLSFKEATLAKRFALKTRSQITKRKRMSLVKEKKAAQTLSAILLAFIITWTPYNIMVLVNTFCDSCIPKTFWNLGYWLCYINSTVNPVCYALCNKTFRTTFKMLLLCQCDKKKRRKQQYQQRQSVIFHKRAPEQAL

[5] = target: Mu-type opioid receptor (Homo sapiens) (UniProt P35372); test: Inhibition of mu opioid receptor at 10 uM; summary of the method: as §1
Chain of Mu-type opioid receptor (Homo sapiens) (P35372 whole entry): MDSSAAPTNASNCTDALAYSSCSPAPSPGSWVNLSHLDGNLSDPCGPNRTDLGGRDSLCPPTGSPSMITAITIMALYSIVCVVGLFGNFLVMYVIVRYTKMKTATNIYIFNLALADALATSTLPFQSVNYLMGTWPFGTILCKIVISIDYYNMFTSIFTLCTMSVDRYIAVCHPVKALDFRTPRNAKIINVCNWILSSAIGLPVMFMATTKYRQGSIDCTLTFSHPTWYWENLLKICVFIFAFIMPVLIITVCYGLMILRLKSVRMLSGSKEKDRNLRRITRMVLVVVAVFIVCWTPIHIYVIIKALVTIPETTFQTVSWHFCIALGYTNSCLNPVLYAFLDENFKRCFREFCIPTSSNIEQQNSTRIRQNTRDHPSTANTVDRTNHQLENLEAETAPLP

[6] = target: T3, Muscarinic acetylcholine receptor M2 (Homo sapiens) (UniProt P08172); test: Inhibition of human muscarinic M2 receptor at 10 uM; summary of the method: as §1
T3 sequence (whole entry): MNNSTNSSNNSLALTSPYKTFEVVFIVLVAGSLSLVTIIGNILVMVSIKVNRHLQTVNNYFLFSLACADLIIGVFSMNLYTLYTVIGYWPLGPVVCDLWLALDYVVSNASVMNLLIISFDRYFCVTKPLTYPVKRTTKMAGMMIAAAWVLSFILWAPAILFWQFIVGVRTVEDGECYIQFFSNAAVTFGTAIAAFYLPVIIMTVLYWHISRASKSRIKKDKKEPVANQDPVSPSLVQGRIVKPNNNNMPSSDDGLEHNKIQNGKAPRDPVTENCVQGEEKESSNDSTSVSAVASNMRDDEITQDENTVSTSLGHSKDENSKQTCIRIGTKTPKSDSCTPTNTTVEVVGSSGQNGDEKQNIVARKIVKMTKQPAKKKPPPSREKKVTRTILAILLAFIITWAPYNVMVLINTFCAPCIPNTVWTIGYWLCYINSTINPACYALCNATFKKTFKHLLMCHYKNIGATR

[7] = target: T4, Muscarinic acetylcholine receptor M5 (Homo sapiens) (UniProt P08912); test: Inhibition of human muscarinic M5 receptor at 10 uM; summary of the method: as §1
T4 sequence (whole entry): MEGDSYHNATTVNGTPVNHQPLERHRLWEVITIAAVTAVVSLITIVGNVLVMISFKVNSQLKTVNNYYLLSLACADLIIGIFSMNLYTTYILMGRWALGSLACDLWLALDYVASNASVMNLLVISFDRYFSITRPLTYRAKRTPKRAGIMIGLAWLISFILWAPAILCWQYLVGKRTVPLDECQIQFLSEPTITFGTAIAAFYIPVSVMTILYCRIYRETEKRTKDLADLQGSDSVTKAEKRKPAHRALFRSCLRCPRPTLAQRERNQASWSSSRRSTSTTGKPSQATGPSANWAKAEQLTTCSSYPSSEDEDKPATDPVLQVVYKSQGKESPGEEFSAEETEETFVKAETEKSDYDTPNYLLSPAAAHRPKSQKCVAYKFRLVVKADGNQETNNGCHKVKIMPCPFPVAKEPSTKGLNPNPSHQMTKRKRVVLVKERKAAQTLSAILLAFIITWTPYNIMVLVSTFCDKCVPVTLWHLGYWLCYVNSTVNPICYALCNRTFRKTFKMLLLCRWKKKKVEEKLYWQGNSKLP

Hepatocyte [8] = test: Metabolic stability in human liver hepatocytes assessed as compound turnover after 120 mins; format: ADME, cell-based; details: 2 h
Hepatocyte [9] = test: Metabolic stability in primates liver hepatocytes assessed as compound turnover after 120 mins; format: ADME, cell-based; details: 2 h
[10] = Metabolic stability in dog liver hepatocytes assessed as compound turnover after 120 mins; format: ADME, cell-based, Canis lupus familiaris, Hepatocyte; details: 2 h
[11] = Vasoconstrictive activity in U46619 precontracted human arteries assessed as inhibition of acetylcholine-induced vasorelaxation at 100 uM after 50 mins; format: tissue-based, Artery
Summary of the method: (§2)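 Human resistance artery rings (~2 mm) from surgical tissue, wire-mounted in myograph baths of Krebs PSS at 37 °C, gassed with 95% O2/5% CO2. […] Compound given 50 min with or without L-arginine, then U46619 preconstriction and ACh curves (1×10⁻¹⁰ to 1×10⁻⁵ M). Responses as % of maximal U46619 contraction.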

Rattus norvegicus [12] = test: Antihyperalgesic activity in L5/L6 SNL Sprague-Dawley rat model of […] model assessed as reversal of thermal hyperalgesia at 30 mg/kg, ip measured after 30 mins; format: functional; details: route intraperitoneal
Summary of the method: (§3)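 Sprague-Dawley rats under halothane had L5 and L6 spinal nerves tightly ligated with 4-0 silk distal to the DRG, then recovered singly housed. Drug given intraperitoneally. Mechanical withdrawal threshold and radiant-heat withdrawal latency of the affected hind paw were measured.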

Cytochrome P450 2D6 = Cytochrome P450 2D6 (Homo sapiens, UniProt P10635); test: Inhibition of CYP2D6; format: ADME
Chain of Cytochrome P450 2D6 (P10635 whole entry): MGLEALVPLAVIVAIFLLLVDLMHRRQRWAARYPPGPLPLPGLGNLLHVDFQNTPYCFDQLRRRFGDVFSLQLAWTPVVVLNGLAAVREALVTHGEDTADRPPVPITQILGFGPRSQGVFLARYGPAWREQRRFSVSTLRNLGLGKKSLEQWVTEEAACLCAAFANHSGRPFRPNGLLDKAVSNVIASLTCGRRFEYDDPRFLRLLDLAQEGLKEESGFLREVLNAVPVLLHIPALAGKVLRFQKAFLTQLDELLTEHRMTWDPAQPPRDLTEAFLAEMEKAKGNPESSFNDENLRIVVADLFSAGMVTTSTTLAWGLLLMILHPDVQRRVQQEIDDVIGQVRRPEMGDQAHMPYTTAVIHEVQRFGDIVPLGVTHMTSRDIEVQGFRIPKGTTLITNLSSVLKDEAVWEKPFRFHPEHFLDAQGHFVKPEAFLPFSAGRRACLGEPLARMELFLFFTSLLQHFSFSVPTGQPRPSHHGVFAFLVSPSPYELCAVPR

Cytochrome P450 1A2 = target: T5, Cytochrome P450 1A2 (Homo sapiens, UniProt P05177); test: Inhibition of CYP1A2; format: ADME
T5 sequence (P05177 whole entry): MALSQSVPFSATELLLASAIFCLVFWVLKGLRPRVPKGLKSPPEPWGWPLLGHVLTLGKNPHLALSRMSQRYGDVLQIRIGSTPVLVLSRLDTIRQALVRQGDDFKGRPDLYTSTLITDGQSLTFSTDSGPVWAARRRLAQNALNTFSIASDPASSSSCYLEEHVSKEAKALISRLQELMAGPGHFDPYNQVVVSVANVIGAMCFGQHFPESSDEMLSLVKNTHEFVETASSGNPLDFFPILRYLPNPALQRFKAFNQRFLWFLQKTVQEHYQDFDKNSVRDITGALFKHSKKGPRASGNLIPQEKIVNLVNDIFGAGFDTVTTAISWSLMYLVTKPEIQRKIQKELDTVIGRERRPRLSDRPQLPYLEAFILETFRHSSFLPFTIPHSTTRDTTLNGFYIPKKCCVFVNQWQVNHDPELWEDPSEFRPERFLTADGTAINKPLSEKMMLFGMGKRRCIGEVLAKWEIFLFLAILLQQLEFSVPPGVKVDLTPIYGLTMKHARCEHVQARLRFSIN

[13] = target: Sodium-dependent noradrenaline transporter (Homo sapiens, UniProt P23975); test: Displacement of [3H]nisoxetine from human NET expressed in CHO cells after 120 mins by scintillation counting; format: cell-based
Chain of Sodium-dependent noradrenaline transporter (P23975 whole entry): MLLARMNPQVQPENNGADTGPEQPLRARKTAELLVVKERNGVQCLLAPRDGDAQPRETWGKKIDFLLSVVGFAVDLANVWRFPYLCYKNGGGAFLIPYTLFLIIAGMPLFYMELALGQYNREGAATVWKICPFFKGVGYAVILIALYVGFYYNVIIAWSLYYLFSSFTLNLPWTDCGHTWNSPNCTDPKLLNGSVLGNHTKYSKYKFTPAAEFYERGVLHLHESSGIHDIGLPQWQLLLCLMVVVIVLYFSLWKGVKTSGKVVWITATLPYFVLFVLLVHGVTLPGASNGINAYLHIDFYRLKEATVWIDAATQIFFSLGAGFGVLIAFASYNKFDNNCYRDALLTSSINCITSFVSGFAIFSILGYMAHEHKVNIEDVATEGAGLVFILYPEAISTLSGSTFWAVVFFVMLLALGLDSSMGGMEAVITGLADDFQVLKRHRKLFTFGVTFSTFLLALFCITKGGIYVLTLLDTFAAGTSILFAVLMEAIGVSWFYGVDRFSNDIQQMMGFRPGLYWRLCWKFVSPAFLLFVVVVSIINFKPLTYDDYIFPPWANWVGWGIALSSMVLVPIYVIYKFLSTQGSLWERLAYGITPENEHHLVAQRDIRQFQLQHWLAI
Summary of the method: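 Membranes from hNET-transfected CHO cells (20 μg protein) incubated 120 min at 4 °C with 1 nM [3H]nisoxetine in 50 mM Tris-HCl pH 7.4, 120 mM NaCl, 5 mM KCl. Nonspecific binding defined with 1 μM desipramine. Filtered on PEI-soaked GF/B and counted.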

[14] = Vasoconstrictive activity in U46619 precontracted human arteries assessed as inhibition of acetylcholine-induced vasorelaxation at 100 uM after 50 mins in presence of L-arginine; format: tissue-based, Artery; summary of the method: as §2
[15] = target: Nitric oxide synthase, inducible (Homo sapiens, UniProt P35228); test: Inhibition of human iNOS expressed in baculovirus-infected insect sf9 cells assessed as conversion of [3H]-L-arginine to [3H]-L-citrulline preincubated for 15 mins with compound measured after 45 mins by scintillation counting
Chain of Nitric oxide synthase, inducible (P35228 whole entry): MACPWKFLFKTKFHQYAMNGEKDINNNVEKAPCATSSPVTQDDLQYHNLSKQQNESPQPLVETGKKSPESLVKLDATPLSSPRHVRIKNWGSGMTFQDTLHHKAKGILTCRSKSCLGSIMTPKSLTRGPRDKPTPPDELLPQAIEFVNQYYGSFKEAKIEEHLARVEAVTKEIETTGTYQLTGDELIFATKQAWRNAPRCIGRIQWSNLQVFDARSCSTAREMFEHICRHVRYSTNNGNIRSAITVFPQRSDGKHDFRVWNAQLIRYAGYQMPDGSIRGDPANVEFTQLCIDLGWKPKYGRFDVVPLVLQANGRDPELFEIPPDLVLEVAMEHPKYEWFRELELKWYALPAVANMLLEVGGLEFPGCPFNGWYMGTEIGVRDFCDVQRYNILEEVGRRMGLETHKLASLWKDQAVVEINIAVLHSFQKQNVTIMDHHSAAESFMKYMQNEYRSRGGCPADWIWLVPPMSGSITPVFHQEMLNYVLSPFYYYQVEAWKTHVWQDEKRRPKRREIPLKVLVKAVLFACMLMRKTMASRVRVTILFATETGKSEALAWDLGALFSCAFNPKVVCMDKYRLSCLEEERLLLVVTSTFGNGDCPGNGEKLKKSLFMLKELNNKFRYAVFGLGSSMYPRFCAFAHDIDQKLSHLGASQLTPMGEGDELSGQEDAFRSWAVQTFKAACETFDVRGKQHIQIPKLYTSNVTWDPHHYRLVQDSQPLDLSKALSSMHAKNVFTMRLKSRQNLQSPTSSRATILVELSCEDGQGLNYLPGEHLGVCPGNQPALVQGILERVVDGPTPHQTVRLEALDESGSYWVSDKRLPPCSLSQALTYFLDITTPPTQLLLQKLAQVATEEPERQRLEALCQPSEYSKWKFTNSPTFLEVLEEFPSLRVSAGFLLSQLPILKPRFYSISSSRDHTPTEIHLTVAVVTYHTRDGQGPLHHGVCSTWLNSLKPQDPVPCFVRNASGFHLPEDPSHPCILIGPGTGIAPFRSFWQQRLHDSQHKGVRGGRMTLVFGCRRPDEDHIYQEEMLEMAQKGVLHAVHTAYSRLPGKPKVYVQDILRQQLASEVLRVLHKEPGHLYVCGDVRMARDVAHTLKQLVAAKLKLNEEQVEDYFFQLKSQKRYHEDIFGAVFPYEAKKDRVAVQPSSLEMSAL

Cytochrome P450 3A4 = Cytochrome P450 3A4 (Homo sapiens, UniProt P08684); test: Inhibition of CYP3A4; format: ADME
Chain of Cytochrome P450 3A4 (P08684 whole entry): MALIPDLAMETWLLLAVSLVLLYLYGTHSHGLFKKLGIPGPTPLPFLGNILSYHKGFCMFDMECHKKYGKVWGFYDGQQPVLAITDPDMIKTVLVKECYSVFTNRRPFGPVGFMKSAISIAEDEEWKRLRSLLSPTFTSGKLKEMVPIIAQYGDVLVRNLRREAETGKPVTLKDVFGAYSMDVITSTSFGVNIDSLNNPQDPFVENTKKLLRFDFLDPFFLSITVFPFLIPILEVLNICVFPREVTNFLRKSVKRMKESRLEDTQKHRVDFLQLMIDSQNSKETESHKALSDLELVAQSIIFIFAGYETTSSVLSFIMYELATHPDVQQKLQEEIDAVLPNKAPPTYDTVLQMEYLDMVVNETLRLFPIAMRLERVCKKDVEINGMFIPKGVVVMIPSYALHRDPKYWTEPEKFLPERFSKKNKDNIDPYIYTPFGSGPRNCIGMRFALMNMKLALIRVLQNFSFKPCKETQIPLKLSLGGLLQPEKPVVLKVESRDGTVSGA

Hepatocyte [16] = test: Metabolic stability in rat liver hepatocytes assessed as compound turnover after 120 mins; format: ADME, cell-based; details: 2 h
Rattus norvegicus [17] = test: Antiallodynic activity in L5/L6 SNL Sprague-Dawley rat model of […] model assessed as reversal of mechanical force-induced allodynia at 30 mg/kg, ip measured after 30 mins; format: functional; details: route intraperitoneal; summary of the method: as §3
Cytochrome P450 2C9 = Cytochrome P450 2C9 (Homo sapiens, UniProt P11712); test: Inhibition of CYP2C9; format: ADME
Chain of Cytochrome P450 2C9 (P11712 whole entry): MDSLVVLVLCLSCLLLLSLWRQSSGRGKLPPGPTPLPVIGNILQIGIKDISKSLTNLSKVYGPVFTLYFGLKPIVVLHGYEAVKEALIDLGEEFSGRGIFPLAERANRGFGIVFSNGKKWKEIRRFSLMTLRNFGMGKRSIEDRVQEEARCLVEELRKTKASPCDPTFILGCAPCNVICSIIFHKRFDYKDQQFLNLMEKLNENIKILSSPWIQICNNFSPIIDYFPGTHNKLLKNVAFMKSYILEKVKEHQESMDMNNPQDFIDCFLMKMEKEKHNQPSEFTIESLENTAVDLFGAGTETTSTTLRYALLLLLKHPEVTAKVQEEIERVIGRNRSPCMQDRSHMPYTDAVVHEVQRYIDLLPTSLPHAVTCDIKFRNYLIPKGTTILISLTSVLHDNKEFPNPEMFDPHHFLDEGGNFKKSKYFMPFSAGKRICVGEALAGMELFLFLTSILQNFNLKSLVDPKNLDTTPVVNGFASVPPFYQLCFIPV

Cytochrome P450 2C19 = Cytochrome P450 2C19 (Homo sapiens, UniProt P33261); test: Inhibition of CYP2C19; format: ADME
Chain of Cytochrome P450 2C19 (P33261 whole entry): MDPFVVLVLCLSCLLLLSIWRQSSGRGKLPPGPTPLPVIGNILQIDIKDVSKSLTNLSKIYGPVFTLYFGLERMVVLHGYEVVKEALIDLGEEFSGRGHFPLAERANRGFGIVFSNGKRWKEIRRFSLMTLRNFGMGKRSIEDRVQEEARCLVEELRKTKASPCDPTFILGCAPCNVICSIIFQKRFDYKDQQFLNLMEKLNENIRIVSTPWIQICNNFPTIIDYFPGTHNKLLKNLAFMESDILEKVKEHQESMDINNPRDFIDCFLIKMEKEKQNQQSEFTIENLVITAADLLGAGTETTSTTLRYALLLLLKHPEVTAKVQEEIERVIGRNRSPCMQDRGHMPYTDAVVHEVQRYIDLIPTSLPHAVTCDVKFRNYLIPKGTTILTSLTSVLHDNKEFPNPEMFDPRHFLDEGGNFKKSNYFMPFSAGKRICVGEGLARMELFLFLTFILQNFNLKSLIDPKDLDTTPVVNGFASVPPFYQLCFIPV

Compound: CNC1CCCC(c2c[nH]c3ccc(NC(=N)c4cccs4)cc23)C1 (single isomer, unassigned; (+))
- inhibition [1]: 61%
- inhibition [2]: 93%
- inhibition [3]: 80%
- inhibition [4]: 88%
- inhibition [5]: 53%
- inhibition [6]: 87%
- inhibition [7]: 87%

Compound: CNC1CCCC(c2c[nH]c3ccc(NC(=N)c4cccs4)cc23)C1.Cl (single isomer, unassigned; (+))
- Stability (Hepatocyte [8]): Stable
- Stability (Hepatocyte [9]): Stable
- Stability [10]: Stable
- Activity [11]: Non-toxic
- Activity (Rattus norvegicus [12]): 96%
- IC50 (Cytochrome P450 2D6): 5.14 µM
- IC50 (Cytochrome P450 1A2): Not Active
- IC50 [13]: 1 µM
- Activity [14]: Non-toxic
- IC50 [15]: 6.76 µM
- IC50 (Cytochrome P450 3A4): 100 µM
- Stability (Hepatocyte [16]): Stable
- Activity (Rattus norvegicus [17]): 90%
- IC50 (Cytochrome P450 2C9): Not Active
- IC50 (Cytochrome P450 2C19): > 100 µM
